Measurements collected from several papers.
Each line is one published result; the experiments were not run side by side.
Read-out: microbial growth

Structure (SMILES) | organism | technique | strain | time | MIC
O=c1oc2c(O)c(O)cc3c(=O)oc4c(O)c(O)cc1c4c23 | Streptococcus gordonii | broth dilution |  | 24 h | 100 µg/mL
CNC(C)C1CCC(N)C(OC2C(N)CC(N)C(OC3OCC(C)(O)C(NC)C3O)C2O)O1 (stereo not shown) | Proteus mirabilis | broth dilution |  |  | 2 µg/mL
CC1(C)S[C@@H]2[C@H](NC(=O)[C@H](N)c3ccccc3)C(=O)N2[C@H]1C(=O)O | Acinetobacter baumannii | broth dilution | ATCC19606 |  | > 64 µg/mL
CCCCCCC#Cc1cncc(-c2nnc(SCc3ccc([N+](=O)[O-])cc3)n2CCCN)c1 | Acinetobacter baumannii | broth dilution | ATCC17978 |  | 64 µg/mL
CC[C@H]1OC(=O)[C@H](C)[C@@H](O[C@H]2C[C@@](C)(OC)[C@@H](O)[C@H](C)O2)[C@H](C)[C@@H](O[C@@H]2O[C@H](C)C[C@H](N(C)C)[C@H]2O)[C@](C)(O)C[C@@H](C)CN(C)[C@H](C)[C@@H](O)[C@]1(C)O | Acinetobacter baumannii | broth dilution | ATCCBAA1605 |  | 16 µg/mL
C[C@@H]1O[C@@H](OC[C@H]2O[C@@H](Oc3c(-c4ccc(O)c(O)c4)oc4cc(O)cc(O)c4c3=O)[C@H](O)[C@@H](O)[C@@H]2O)[C@H](O)[C@H](O)[C@H]1O | Streptococcus gordonii | broth dilution |  | 24 h | 200 µg/mL
CCCCCCCCCCCC[N+](C)(C)Cc1ccccc1 | Acinetobacter baumannii |  | ATCC17978 |  | 63 µM
CCCCCCC#Cc1cncc(-c2nnc(SCc3cc(C(F)(F)F)cc(C(F)(F)F)c3)n2CCCN)c1 | Acinetobacter baumannii | broth dilution | ATCC17978 |  | 32 µg/mL
O=C1O[C@H]2[C@@H]3OC(=O)c4cc(O)c(O)c(O)c4-c4c(O)c(O)c5oc(=O)c6c(c(O)c(O)c7oc(=O)c4c5c76)-c4c(cc(O)c(O)c4O)C(=O)OC[C@H]3OC(O)[C@@H]2OC(=O)c2cc(O)c(O)c(O)c2-c2c1cc(O)c(O)c2O (mixture of isomers) | Streptococcus gordonii | broth dilution |  | 24 h | 100 µg/mL
CC1(C)S[C@@H]2[C@H](NC(=O)[C@H](N)c3ccc(O)cc3)C(=O)N2[C@H]1C(=O)O | Acinetobacter baumannii | broth dilution | ATCCBAA1605 |  | > 64 µg/mL
